From PubChem
MT stabilizer: microtubule stabilizers in HeLa cells, primary screen, imaging, high-content imaging. AID 2205, 2009. 200,000 tested, 0.83% active. % tubulin-high responders, % at 10 µM. HeLa tubulin immunostaining HCS, 24 h; share of cells brighter than vehicle mean+2SD;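 active means plate Z-score above 3 for both tubulin-high and condensed-nucleus cell shares, with cell loss under 80%, at 10 µM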;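 further: anti alpha tubulin signal scored within the nucleus-defined area of each cell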
APP 5UTR inh: inhibitors of APP translation via 5'UTR reporter, primary screen, APP 5'UTR luciferase, SH-SY5Y cells. SH-SY5Y APP 5'UTR-luciferase reporter, luminescence. inhibition, % at 2 µM. 190,000 tested, 0.82% active. AID 1285, 2008;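 active means inhibition above a set limit, derived from the sample mean plus 3 SD, cut at about 45% in these data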
Lmaj promast: Leishmania major promastigote growth inhibition, primary screen; Leishmania major promastigotes, resazurin fluorescence viability; inhibition, % at 10 µM; 200,000 tested, 9% active; AID 1063, 2008; in the data active means inhibition above about 50%;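 further: promastigotes grown with compound for 44 hours at 28 °C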
BaF3 parental: parental Ba/F3 cell viability inhibition, counter-screen for JAK2V617F inhibitor project, murine pro-B, CellTiter-Glo luminescence; inhibition, % at 5.6 µM; 220,000 tested, 1.1% active; AID 1486, 2009; CellTiter-Glo ATP luminescence;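 active means inhibition above a per-campaign cutoff, the mean inhibition of all tested compounds plus 3 SD, cut at about 27% in these data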
Ba/F3 V617F tox: reduced viability of JAK2V617F-dependent Ba/F3 cells, primary screen, JAK2V617F inhibitor project, cell-based, Ba/F3 EpoR-JAK2V617F, luminescence. ATP luminescence. inhibition, % at 5.6 µM. 220,000 tested, 1.1% active. AID 1446, 2008;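 active means inhibition above the campaign mean plus 3 SD over all tested compounds, cut at about 24% in these data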;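 further: cytokine-independent growth of Ba/F3 cells driven by EpoR plus mutant JAK2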
bCat nuc transl: modulators of beta-catenin nuclear translocation, primary screen, imaging, HeLa cells, immunofluorescence, high-content; nuclear translocation activity, % at 5 µM; 190,000 tested, 0.3% active; AID 1665, 2009;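 active means nuclear translocation activity above 50% at 5 µM, with a well cell count of 50 or more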;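 further: per-cell ratio of nuclear to cytoplasmic median beta-catenin stain intensity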
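assay system = human HeLa cells, endogenous beta-catenin | times = compound treatment 24 h, 37°C, 5% CO2 | detection = Anti-beta-catenin immunofluorescence on PFA-fixed, Triton-permeabilized cells, DAPI nuclei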
Large screens that a line does not name were inactive. This is a sample that favours compounds with a hit; in the whole collection about 9.6% have one here.

O=C1NC(=O)C2(Cc3ccccc3N3CCCC32)C(=O)N1c1ccccc1 (stereo not given)	none
CN(C(=O)Oc1ccc(Cl)c2cccnc12)c1ccccc1	Lmaj promast 54 (no result: bCat nuc transl)
CCOC(=O)C1(CCc2ccccc2)CCN(Cc2csc(C(C)=O)c2)CC1	Lmaj promast 83
COCCCn1c(-c2ccc(OC)cc2)cc(C(=O)NC2CCCCCCC2)c1C	Lmaj promast 98 (no result: bCat nuc transl)
O=[N+]([O-])c1ccc(N2CCNCC2)c(Cl)c1	none
CCOC(=O)C1(CCc2ccccc2)CCN(Cc2cccc3c2OCO3)CC1	Lmaj promast 79
CC(c1ccccc1)n1cncc1C(=O)O (stereo not given)	none
N=c1sccn1Cc1ccc(Cl)cc1Cl	Lmaj promast 66
CN1CCN(c2c(F)cc([N+](=O)[O-])c(N)c2Br)CC1	none
CCCCN1C(=O)NC(=O)C2(Cc3c(nc4c(C)cccn4c3=O)N3CCc4ccccc4C32)C1=O (stereo not given)	Lmaj promast 96 (no result: bCat nuc transl)
CCN1CCN(c2cn[nH]c(=O)c2Cl)CC1	none
CCCCc1nc2ccccc2c(=O)n1-c1ccc(Cl)cc1[N+](=O)[O-]	none
CCCCCSc1cc(OC)c(CCN)cc1OC	APP 5UTR inh 55, Lmaj promast 92
CCOc1cc(/C=C2\C(=O)NC(=O)N(CCc3ccc(F)cc3)C2=O)ccc1O	none (no result: MT stabilizer, APP 5UTR inh, Lmaj promast)
Oc1ccc2ccccc2c1CN1CC=C(c2ccccc2)CC1	none
CCC1(c2ccccc2)C(=O)N(COC)C(=O)N(COC)C1=O	none
CC(=O)N1CN2CN(C1)CN(C(C)=O)C2	none
CN(C)C(=O)Oc1ccc(OC(=O)c2ccccc2)cc1	none
O=C(Cn1cc(C(=O)c2ccccc2)c2ccccc21)NCc1ccco1	MT stabilizer 31
CC/C(=N\NC(=S)Nc1ccccc1)c1c(O)[nH]c(=O)[nH]c1=O	none (no result: MT stabilizer, APP 5UTR inh, Lmaj promast)
Cc1cccn2c(=O)c3c(nc12)N1CCc2ccccc2C1C1(C3)C(=O)NC(=O)N(C)C1=O (stereo not given)	Lmaj promast 50
CC(C)(C)n1c(O)c(C=Nc2ccc3c(c2)CCC3)c(=O)[nH]c1=O	BaF3 parental 63
Cn1c(O)c(C(=NCCc2c[nH]c3ccccc23)c2ccccc2)c(=O)n(C)c1=O	none
c1ccc(Cn2ccnc2)cc1	none (no result: bCat nuc transl)
CC(C)OCCCNC(=O)c1c(N)n(Cc2cccs2)c2nc3ccccc3nc12	none
CN1/C(=C\C=C2C(=O)NC(=O)NC2=O)C(C)(C)c2ccccc21	none (no result: bCat nuc transl)
Nc1c(C(=O)NC2CCCC2)c2nc3ccccc3nc2n1CC1CCCO1 (stereo not given)	Lmaj promast 51
Cc1ccc(C(=O)N[C@@H](C)CN2C3=NC[C@H](Cc4ccccc4)N3C[C@H]2Cc2ccc(O)cc2)cc1Br	none (no result: MT stabilizer, APP 5UTR inh, Lmaj promast, BaF3 parental, Ba/F3 V617F tox)
O=[N+]([O-])c1ccc(-c2ccccc2)c([As](=O)(O)O)c1	none (no result: MT stabilizer, APP 5UTR inh, Lmaj promast)
CCN1CCN(c2ccc([N+](=O)[O-])cc2C=C2C(=O)NC(=O)NC2=O)CC1	Lmaj promast 60
COc1cccc(C2CC3C(=O)C=CC2N3Cc2ccccc2)c1 (stereo not given)	Lmaj promast 99
C=CCn1c(O)c(C(CC)=Nc2cccc(C(F)(F)F)c2)c(=O)[nH]c1=O	none (no result: MT stabilizer, APP 5UTR inh, Lmaj promast)
OC(CCNCCc1c[nH]c2ccccc12)C(F)(F)F (stereo not given)	none
Nc1c(C(=O)OCC2CCCO2)c2nc3ccccc3nc2n1Cc1cccs1 (stereo not given)	Lmaj promast 95
Clc1ccc(CSC(Cn2ccnc2)c2ccc(Cl)cc2Cl)cc1 (stereo not given)	Lmaj promast 99 (no result: bCat nuc transl)
Clc1ccc(COC(Cn2ccnc2)c2ccc(Cl)cc2Cl)cc1 (stereo not given)	Lmaj promast 98
O=C(c1ccccc1)c1cn(CC(=O)N2CCCc3ccccc32)c2ccccc12	Lmaj promast 95 (no result: bCat nuc transl)
CCN(CC)c1ccc(C=C2C(=O)NC(=S)NC2=O)cc1	none (no result: MT stabilizer, APP 5UTR inh, Lmaj promast)
COc1ccc(C2SCC(=O)Nc3c2c(C)nn3C2CCOC(C)(C)C2)cc1OC (stereo not given)	none (no result: bCat nuc transl)
CCCCCCCSc1cc(OC)c(CCN(C)C)cc1OC	Lmaj promast 100
NC(=O)C1(N2CCCCC2)CCN(Cc2ccccc2)CC1	none
CN1/C(=C\C=Nc2ccccc2)C(C)(C)c2ccccc21	Lmaj promast 98, BaF3 parental 57, Ba/F3 V617F tox 31
O=C(N/N=C/c1c(O)n(-c2ccccc2)c(=O)[nH]c1=O)c1ccncc1	Lmaj promast 91
Nc1c(C(=O)NCC2CCCO2)c2nc3ccccc3nc2n1Cc1ccco1 (stereo not given)	none (no result: MT stabilizer, APP 5UTR inh, Lmaj promast)
CCN(CC)c1ccc(CNCCc2ccccc2F)cc1	MT stabilizer 21, Lmaj promast 94
CC(C)(C)N1C(=O)NC(=O)/C(=C\c2ccc3c(c2)CCN3CCCCl)C1=O	none (no result: MT stabilizer, APP 5UTR inh, Lmaj promast)
COc1ccc(N/N=C/c2c(O)n(-c3ccc(C)c(C)c3)c(=O)[nH]c2=O)cc1	Lmaj promast 88
CCCCn1c(O)c(C=NC2CCCCC2N)c(=O)[nH]c1=O (stereo not given)	none (no result: bCat nuc transl)
O=C1NC(=O)N(Cc2ccccc2)C(=O)/C1=C\C=C\c1ccco1	Lmaj promast 77
COc1ccn(C)c(=O)c1C#N	none
CC(C)C(=O)NC(Oc1ccccc1Cl)C(Cl)(Cl)Cl (stereo not given)	none
CCN1CCN(c2cc(N3CCCC3)c([N+](=O)[O-])cc2F)CC1	Lmaj promast 99
CCCCn1c(O)c(C(C)=NC(Cc2c[nH]c3ccccc23)C(=O)OC)c(=O)[nH]c1=O (stereo not given)	Lmaj promast 99 (no result: bCat nuc transl)
N#CCP(=S)(c1ccccc1)c1ccccc1	none
CC12CCCCC1N(O)CN2O (stereo not given)	none
CCOC(=O)C1(CCc2ccccc2)CCN(Cc2cccc3cnccc23)CC1	Lmaj promast 82
O=C1NC(=O)C2(Cc3ccccc3N3CCOCC32)C(=O)N1c1ccccc1 (stereo not given)	Lmaj promast 92 (no result: bCat nuc transl)
Cc1ccc(-n2c(O)c(/C=N/Nc3ccccc3)c(=O)[nH]c2=O)cc1C	none (no result: MT stabilizer, APP 5UTR inh, Lmaj promast)
COc1ccccc1OCCCn1cc(C(=O)c2ccco2)c2ccccc21	none
CCCC[N+]12CCC(CC1)C(Cc1ccccc1)C2 (stereo not given)	BaF3 parental 31 (no result: MT stabilizer, APP 5UTR inh, Lmaj promast)
CCCCCCn1c(O)c(C=NC2CCCCC2N)c(=O)[nH]c1=O (stereo not given)	BaF3 parental 93
Fc1ccccc1CCNCc1cccc2ccccc12	Lmaj promast 77
CSc1ccccc1C(=O)C1CCCN(Cc2ccncc2)C1 (stereo not given)	Lmaj promast 71
Cc1ccc(Cn2nc(C)c(C=O)c2Cl)cc1	none
Cc1cccn2c(=O)c3c(nc12)N1CCCCCC1C1(C3)C(=O)N(C)C(=O)N(C)C1=O (stereo not given)	none (no result: MT stabilizer, APP 5UTR inh, Lmaj promast)
COc1ccc(C2SCC(=O)Nc3c2c(C)nn3-c2ccccc2)cc1OC (stereo not given)	Lmaj promast 62
